Compound activity: PubChem BioAssay, Broad Institute
Hits are enriched below; roughly 2.6% of the tested compounds scored in any of these assays.
Ecoli rRNA inh: inhibits bacterial ribosomal RNA function over humanized ribosomes | E. coli WT GFP vs humanized-ribosome RFP mutants, fluorescence, 24 h; stronger effect = lower value; DMSO median 0, no signal -100 | GFP signal change (wild-type ribosome), % (concentration not given with the values) | hit rate 1.6% among 350,000 | AID 720706;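 active = significant combined selectivity score with lowered wild-type GFP, culture density cut under 30%, mutant RFP and density less affected; inactive = any of these conditions unmet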
S100A4 MyoIIA: blocks human S100A4 binding to myosin IIA peptide. P26447. S100A4/TAMRA-MyoIIA peptide fluorescence polarization. inhibition, % at 10.7 µM. hit rate 0.14% among 360,000. AID 652163;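 active = mean inhibition of at least 70% across replicates, with every replicate also reaching that level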
Target sequence (P26447 whole entry, looked up): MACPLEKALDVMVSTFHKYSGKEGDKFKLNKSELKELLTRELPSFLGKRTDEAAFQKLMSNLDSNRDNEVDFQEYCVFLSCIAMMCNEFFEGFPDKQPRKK
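Test system: S100A4 monomer protein. Medium: HEPES buffer with Ca2+, pH 7.2. Reagent: fluorescent myosin IIA peptide, 5 nM. Compound dosing: single-point compound testing. Timing: 5 min between mix addition and reading. Benchmarks: DMSO neutral and TFP positive wells.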
Vif inh: blocks HIV Vif function; hit rate 0.35% among 340,000; inhibition, % at 7.49 µM; HEK293T cells, Vif self-association by quenched fluorescence, imaging, 24 h; AID 602346; in the data active = inhibition above about 50%, passing the limit was not always enough
miR122 inh: inhibitors of miR-122 in Huh7 cells. hit rate 0.3% among 340,000. AID 602342. Huh7 miR-122 Renilla luciferase sensor, 48 h; neutral wells = 0, positive control = 100. activation (reporter increase), % at 12.5 µM;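 active = mean replicate activation score at least 90 and every replicate individually at or above 90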;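 also: higher luciferase means less miR-122 activity so hits act as miR-122 inhibitors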
Env fusion inh: blocks HIV Env-driven cell-cell fusion. HeLa-JRFL Env/CEM21 cell fusion, luciferase. inhibition, % at 12.3 µM. hit rate 1.1% among 360,000;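 active = mean replicate inhibition score of at least 50 and every replicate individually at or above 50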;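 also: 0% = plate neutral controls and 100% = maraviroc near 300 nM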
FN deposit inh: fibronectin deposition inhibition; AH1F fibroblasts, Alexa488-fibronectin deposition fluorescence, overnight; inhibition, % at 12.6 µM; hit rate 0.086% among 350,000;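 active = mean inhibition across replicates of 30% or more, regardless of how many single replicates reach that level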;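 also: positive control wells lacked labelled fibronectin entirely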
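Material: AH1F fibroblast monolayer depositing Alexa488-labelled fibronectin into matrix | Input: 10000 AH1F cells/well | Medium: DMEM plus 2% serum, read in PBS | Reagent: Alexa488-fibronectin, 24 nM final in well | Compound dosing: One dose per compound, pinned | Schedule: 1 h adhesion, overnight exposure | Measured by: Fluorescence at 485 nm excitation, 525 nm emission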
* marks the source's active call; other numbers are inactive results; ? = inconclusive; . = no result given; [ ] = dose if it differs, or a comment.

SMILES	Ecoli rRNA inh	S100A4 MyoIIA	Vif inh	miR122 inh	Env fusion inh	FN deposit inh
O=C(c1ccccc1F)N1C[C@H]2O[C@@H](CNS(=O)(=O)c3ccccc3)CC[C@H]21	.	-24.2	.	.	54.7[16.7 µM]	.
CCn1c(C)nc2cc(C(=O)N/N=C/c3ccc(O)cc3)ccc21	-11.7	-13.4	1.4	.	4.1	7.1
COc1cc2ccccc2cc1C(=O)Nc1ccc(Cl)cn1	.	-4.9	83.6*	3.6	-16.0	0.2
O=C(C[C@H]1C[C@@H]2c3cc(NS(=O)(=O)c4ccc(F)cc4)ccc3O[C@@H]2[C@H](CO)O1)NCc1ccc(-c2ccccc2)cc1	1.4	2.8	.	-0.5[16.7 µM]	32.3[16.7 µM]	-3.8
CC(=O)Nc1ccc(NC(=O)C(C)OC(=O)CCCN=C2NS(=O)(=O)c3ccccc32)cc1 (stereo unspecified)	10.4	136.2*	-2.8	-2.7	.	2.3
Cc1ccc([N+](=O)[O-])cc1S(=O)(=O)N1CCC(C)CC1	-13.1	2.3	-5.1	-10.8	13.4	-5.4
COc1ccccc1NS(=O)(=O)c1cc(N/C(=N/S(=O)(=O)c2ccccc2)c2ccc(F)cc2)ccc1Cl	-10.4	0.8	-2.8	117.1*	4.4	3.6
O=C(/C=C\Nc1ccc2c(c1)OCO2)c1cccs1	-17.4	-23.3	66.2*	6.9	-191.9	-0.9
C[C@H](NS(=O)(=O)c1c(Cl)cccc1Cl)C(=O)NNC(=O)COc1ccccc1F	0.6	-4.6	52.5*	11.5	7.8	0.4
CC(=O)N1CCCCN2[C@H](CO)[C@H](c3ccc(-c4cccc(C)c4)cc3)[C@H]2C1	-2.9	13.2	.	4.1[16.7 µM]	.	.
CC1=C(C(=O)NC(C)C)C2(CCC(C)CC2)OC1=O (stereo unspecified)	6.2	-3.2	-0.9	.	61.0*	2.3
Cc1ccc(C2(c3ccccc3)NC(=O)N(CC(=O)NC3(C#N)CCCC3)C2=O)cc1C (stereo unspecified)	-28.0*	-8.0	3.8	.	1.7	10.3
CC(=O)c1ccc(N2CCN(C(=O)C3CCCN(c4ncnc5c4nc4n5CCCCC4)C3)CC2)cc1 (stereo unspecified)	3.4	-2.1	-4.8	-11.1	-3.9	5.1
CN(CC(=O)Nc1ccccc1Cl)C(=O)COC(=O)CN1C(=O)NC2(CCCC2)C1=O	2.2	-2.6	8.8	.	0.9	-8.3
CCCN1[C@H](C(=O)N[C@@H](C)c2ccccc2)[C@@H](CO)[C@@H]2Cn3c(cccc3=O)[C@@H]21	4.6	-8.5	.	.	.	.
C[C@@H]1CN([C@@H](C)CO)S(=O)(=O)c2ccc(-c3ccccc3)cc2O[C@@H]1CN(C)Cc1ccncc1	-33.4	16.0	.	-3.5[16.7 µM]	11.9[16.7 µM]	-14.7
COCCN=c1scc(C)n1/N=C/C1CC2C=CC1C2 (stereo unspecified)	13.1	-4.1	-0.3	.	63.1*	5.8
CN1CCc2c(sc3c2C(=O)NC(c2cccs2)N3)C1 (stereo unspecified)	13.8	-16.3	79.8*	.	.	.
N#CC[n+]1cc(-c2ccc(Cl)cc2)n2c1CCC2	.	.	.	-4.7	-18.0	.
Cc1ccc(COc2ccc(/C=N/O)cc2)cc1	-16.5*	1.1	-2.0	.	-9.7	-2.1
S=C(Nc1ccc2nsnc2c1)NC1CCCCC1	-44.0*	6.8	2.0	.	-11.7	5.5
COc1ccccc1NS(=O)(=O)c1cc(C(=O)NCc2ccco2)ccc1C	.	.	-10.3	109.9*	-37.5	.
Cc1ccc(C)c(NS(=O)(=O)c2cc(C(=O)NCc3ccco3)ccc2C)c1	.	.	-10.1	200.0*	-125.3	-5.3
O=C(Nc1ccc(Cl)c(Cl)c1)N[C@H]1CC[C@H](CCn2cc(C3CCCCC3)nn2)O[C@H]1CO	-6.7	46.9	.	.	2.0[16.7 µM]	-8.3
COc1ccc(-c2cccc([C@H]3[C@@H]4C=CC[C@@H](C)[C@@H]4C(=O)N3Cc3ccccc3)c2)cc1	13.7	-12.8	-0.5	-1.2	42.6	-2.1
SMILES	Ecoli rRNA inh	S100A4 MyoIIA	Vif inh	miR122 inh	Env fusion inh	FN deposit inh
C[C@@H]1CN([C@@H](C)CO)C(=O)c2cc(C#Cc3ccccc3F)cnc2O[C@H]1CN(C)S(=O)(=O)c1ccccc1F	1.2	11.9	.	-2.6[16.7 µM]	9.6[16.7 µM]	-0.4
CCCNC(=S)Nc1ccc(Cl)cc1C	.	.	-34.5	.	25.6	-0.3
C[C@@H]1CN([C@H](C)CO)C(=O)Cc2cc(NC(=O)C3CC3)ccc2O[C@@H]1CN(C)CC1CC1	1.1	-14.3	.	9.0[16.7 µM]	9.5[16.7 µM]	.
C[C@@H]1CN([C@@H](C)CO)S(=O)(=O)c2ccc(-c3ccc(C#N)cc3)cc2O[C@@H]1CN(C)C(=O)CN(C)C	-0.4	-7.3	.	-11.8[16.7 µM]	3.8[16.7 µM]	-4.2
Cc1cccc(S(=O)(=O)N2CCCCN3[C@H](CO)[C@H](c4ccc(C#CC(C)C)cc4)[C@H]3C2)c1	-26.9*	10.8	.	-3.1[16.7 µM]	.	.
CN(C)C(=O)[C@H]1[C@H](CO)[C@H]2Cn3c(ccc(-c4cccc(F)c4)c3=O)[C@@H]1N2Cc1ccccc1	0.8	-22.6	.	.	-12.1[16.7 µM]	.
CCS(=O)(=O)N1CCN(c2ccccc2)CC1	11.4	-0.4	-14.9	-1.2	-6.7	-4.8
O=C(O)C[C@@H]1CC[C@@H](NC(=O)c2ccncc2)[C@H](CO)O1	0.6	6.8	.	-3.7[16.7 µM]	63.1*[16.7 µM]	-3.0
Cc1ccc(NC(=O)C(=O)NCCc2c[nH]c3ccccc23)c(C)c1	4.9	7.7	20.8	-0.2	11.0	-0.1
O=C(Nc1nc2c(s1)CCCC2)c1ccc(S(=O)(=O)N2CCCc3ccccc32)cc1	.	.	-0.2	-3.0	64.0*	.
COc1ccc(/C=C2\CCc3ccccc3C2=O)cc1CN1CCOCC1	-29.5*	18.4	-10.4	-3.1	29.5	5.9
CN(C)CCn1c(=O)n(-c2ccc(F)cc2)c(=O)c2c3c(sc21)CCCCC3	8.6	1.8	-7.8	.	?	0.3
COc1ccc(S(=O)(=O)Nc2ccc3c(c2)C(=O)N([C@H](C)CO)C[C@@H](C)[C@H](CN(C)C(=O)Nc2ccc(F)cc2)OCCCC[C@H](C)O3)cc1	1.0	4.0	.	-2.8[16.7 µM]	-40.5[16.7 µM]	.
O=C([C@H]1O[C@@H](n2ccc(=O)[nH]c2=O)[C@H](O)[C@@H]1O)N1CCN(Cc2ccccn2)CC1	19.6	5.1	.	.	57.2*	-1.5
COc1cccc(NC(=O)C2CCN(S(=O)(=O)c3ccc4c(c3)CC(C)N4C(C)=O)CC2)c1 (stereo unspecified)	-11.6	7.9	-3.3	0.4	18.0	-5.6
c1ccc(Nc2ccc3c4c(cccc24)CC3)cc1	.	.	110.7*	37.5	-6.5	-17.8
Cc1ccc(OCCCC(=O)N(C)CC(=O)Nc2ccccc2Cl)cc1	-13.4	6.4	2.3	.	3.6	-18.6
COn1c(SCc2ccc(C)cc2C)nc2ccccc2c1=O	.	.	0.4	2.6	57.3*	3.1
Cc1cc(Nc2cc(C(F)(F)F)cc(C(F)(F)F)c2)cc(=O)n1-c1cc(C(F)(F)F)cc(C(F)(F)F)c1	11.8	4.8	.	.	31.1	-3.1
Cc1c(C(=O)NCCSCc2c(F)cccc2Cl)cnn1-c1ccc(F)cc1	-35.7*	-1.0	10.7	-1.3	15.3	-11.9
COc1cc2c(cc1Cl)C(=O)C(F)(c1ccccc1)C(=O)N2 (stereo unspecified)	-28.8*	2.9	1.0	.	-7.0	-0.3
CSc1ncnc2c1ncn2CCCNc1ccc(C)c(C)c1	-26.5*	0.7	-6.8	-1.5	-12.6	3.3
COc1ccc(CCNC(=S)NCCc2c[nH]c3ccccc23)cc1	-33.2*	1.1	-5.3	.	-4.4	-7.6
